Assay results: ChEMBL document CHEMBL1148625, “3-(1,1-dioxo-2H-(1,2,4)-benzothiadiazin-3-yl)-4-hydroxy-2(1H)-quinolinones, potent inhibitors of hepatitis C virus RNA-dependent RNA polymerase” (J Med Chem, 2006)

Legend:
[1] = biological target: RNA-directed RNA polymerase (Hepacivirus hominis) (UniProt O39930); test: Inhibition of HCV RNA replication in Huh7 cells; assay type: functional, cell-based; conditions: Huh-7
Outline: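 Huh-7 subgenomic replicon cells were seeded at 3 × 10³/well in DMEM with 10% FCS, 1% NEAA and 1 mg/mL G418, and allowed 4 h to attach. Eleven 2.5-fold DMSO dilutions were added (final 10,000 to 1.0 nM) and cells incubated 40 h. Neo RNA was measured by TaqMan RT-PCR, normalised to cyclophilin against DMSO controls; n = 8 wells per dilution.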

[2] = biological target: RNA-directed RNA polymerase (Hepacivirus hominis, UniProt O39930); test: Inhibitory activity against HCV delta 21 NS5B RNA polymerase by SPA assay; parameters: species or system Hepatitis C virus subtype 1b
RNA-directed RNA polymerase, sequence (O39930 whole entry): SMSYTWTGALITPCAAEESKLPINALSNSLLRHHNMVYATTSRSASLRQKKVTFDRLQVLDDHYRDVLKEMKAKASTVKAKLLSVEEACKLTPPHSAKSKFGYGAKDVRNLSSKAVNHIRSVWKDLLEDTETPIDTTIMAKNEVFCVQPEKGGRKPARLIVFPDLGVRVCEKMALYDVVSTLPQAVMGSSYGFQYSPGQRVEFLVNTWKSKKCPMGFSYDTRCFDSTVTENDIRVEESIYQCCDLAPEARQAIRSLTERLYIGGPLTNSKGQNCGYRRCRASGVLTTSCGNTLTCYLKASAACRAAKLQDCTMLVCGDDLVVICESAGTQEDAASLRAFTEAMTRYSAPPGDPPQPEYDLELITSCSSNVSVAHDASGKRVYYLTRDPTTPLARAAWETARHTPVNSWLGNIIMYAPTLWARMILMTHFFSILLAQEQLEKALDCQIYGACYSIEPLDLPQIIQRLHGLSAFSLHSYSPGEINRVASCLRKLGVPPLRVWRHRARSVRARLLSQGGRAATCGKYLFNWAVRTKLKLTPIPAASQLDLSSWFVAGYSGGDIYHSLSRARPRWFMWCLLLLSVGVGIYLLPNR

[3] = Cmax in Sprague-Dawley rat at 1.2 mg/kg, iv or 3.7 mg/kg, po; assay type: ADME, organism-based; conditions: in vivo
Outline: (§1)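 Single-dose administration, given both intravenously and orally, to Sprague-Dawley rats, beagle dogs or cynomolgus monkeys. Plasma pharmacokinetic parameters are reported as means: Cmax in ng/mL, terminal half-life in min, clearance in mL/min/kg, steady-state volume of distribution in L/kg, and oral bioavailability F in %.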

[4] = Cmax in Beagle dog at 0.9 mg/kg, iv or 3.6 mg/kg, po; assay type: ADME, organism-based, Canis lupus familiaris; conditions: in vivo
Outline: (§2)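 Single-dose pharmacokinetics in the named species, given iv and orally at the stated doses. Plasma Cmax, half-life, clearance, steady-state volume of distribution and oral bioavailability were reported as mean values.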

[5] = Cmax in cynomolgus monkey at 1.0 mg/kg, iv or 3.6 mg/kg, po; assay type: ADME, organism-based, Macaca fascicularis; conditions: in vivo; outline: as §2
[6] = Clearance in Sprague-Dawley rat at 1.2 mg/kg, iv or 3.7 mg/kg, po; assay type: ADME, organism-based; conditions: in vivo; outline: as §1
[7] = Clearance in Beagle dog at 0.9 mg/kg, iv or 3.6 mg/kg, po; assay type: ADME, organism-based, Canis lupus familiaris; conditions: in vivo; outline: as §2
[8] = Clearance in cynomolgus monkey at 1.0 mg/kg, iv or 3.6 mg/kg, po; assay type: ADME, organism-based, Macaca fascicularis; conditions: in vivo; outline: as §2
[9] = Oral bioavailability in Sprague-Dawley rat at 1.2 mg/kg, iv or 3.7 mg/kg, po; assay type: ADME, organism-based; conditions: in vivo; outline: as §1
[10] = Oral bioavailability in Beagle dog at 0.9 mg/kg, iv or 3.6 mg/kg, po; assay type: ADME, organism-based, Canis lupus familiaris; conditions: in vivo; outline: as §2
[11] = Oral bioavailability in cynomolgus monkey at 1.0 mg/kg, iv or 3.6 mg/kg, po; assay type: ADME, organism-based, Macaca fascicularis; conditions: in vivo; outline: as §2
[12] = Volume of distribution in Sprague-Dawley rat at 1.2 mg/kg, iv or 3.7 mg/kg, po; assay type: ADME, organism-based; conditions: in vivo, read-out: Vdss; outline: as §1
[13] = Volume of distribution in Beagle dog at 0.9 mg/kg, iv or 3.6 mg/kg, po; assay type: ADME, organism-based, Canis lupus familiaris; conditions: in vivo, read-out: Vdss; outline: as §2
[14] = Volume of distribution in cynomolgus monkey at 1.0 mg/kg, iv or 3.6 mg/kg, po; assay type: ADME, organism-based, Macaca fascicularis; conditions: in vivo, read-out: Vdss; outline: as §2
[15] = Half life in Sprague-Dawley rat at 1.2 mg/kg, iv or 3.7 mg/kg, po; assay type: ADME, organism-based; conditions: in vivo; outline: as §1
[16] = Half life in Beagle dog at 0.9 mg/kg, iv or 3.6 mg/kg, po; assay type: ADME, organism-based, Canis lupus familiaris; conditions: in vivo; outline: as §2
[17] = Half life in cynomolgus monkey at 1.0 mg/kg, iv or 3.6 mg/kg, po; assay type: ADME, organism-based, Macaca fascicularis; conditions: in vivo; outline: as §2

RNA-directed RNA polymerase (Hepacivirus hominis), sequence (O39930 1-591): as the sequence (O39930 whole entry) above

CC(C)CCn1c(=O)c(C2=NS(=O)(=O)c3ccccc3N2)c(O)c2cc(OCC(N)=O)ccc21
EC90 [1]: 2410 nM

O=c1c(C2=Nc3ccccc3S(=O)(=O)N2)c(O)c2ccccc2n1Cc1ccccc1
IC50 [2]: 82 nM

CC(C)CCn1c(=O)c(C2=Nc3ccccc3S(=O)(=O)N2)c(O)c2cc(NC(=O)C3CCCC3)ccc21
IC50 [2]: 973 nM

CC(C)CCn1c(=O)c(C2=Nc3ccccc3S(=O)(=O)N2)c(O)c2ccc(C(=O)O)cc21
IC50 [2]: > 10000 nM

COCCn1c(=O)c(C2=Nc3ccccc3S(=O)(=O)N2)c(O)c2ccccc21
IC50 [2]: 819 nM

CC(C)CCn1c(=O)c(C2=NS(=O)(=O)c3ccccc3N2)c(O)c2cc(N)ccc21
EC90 [1]: 1200 nM

CC1CC1Cn1c(=O)c(C2=Nc3ccccc3S(=O)(=O)N2)c(O)c2ccccc21 (stereo unspecified)
IC50 [2]: 41 nM

CC(C)CCn1c(=O)c(C2=Nc3ccccc3S(=O)(=O)N2)c(O)c2cc(F)ccc21
IC50 [2]: 20 nM

CC(C)CCn1c(=O)c(C2=Nc3ccccc3S(=O)(=O)N2)c(O)c2ccc(Cl)cc21
IC50 [2]: > 10000 nM

CC(C)=CCn1c(=O)c(C2=Nc3ccccc3S(=O)(=O)N2)c(O)c2ccccc21
IC50 [2]: 289 nM

CCC(C)CCn1c(=O)c(C2=NS(=O)(=O)c3ccccc3N2)c(O)c2ccccc21 (stereo unspecified)
IC50 [2]: 65 nM

Nc1ccc2c(c1)c(O)c(C1=NS(=O)(=O)c3ccccc3N1)c(=O)n2CCC1CC1
IC50 [2]: 32 nM
EC90 [1]: 593 nM

Cc1ccc2c(c1)c(O)c(C1=NS(=O)(=O)c3ccccc3N1)c(=O)n2CCC(C)C
Cmax [3]: 1220 ng/mL
Cmax [4]: 1960 ng/mL
Cmax [5]: 2140 ng/mL
clearance [6]: 1.65 mL/min/kg
clearance [7]: 1.09 mL/min/kg
clearance [8]: 5.32 mL/min/kg
bioavailability [9]: 100%
bioavailability [10]: > 50%
bioavailability [11]: > 53%
Vd [12]: 0.81 L/kg
Vd [13]: 0.72 L/kg
Vd [14]: 0.34 L/kg
half-life [15]: 5.29 h
half-life [16]: 9.06 h
half-life [17]: 0.828 h
IC50 [2]: 47 nM
EC90 [1]: 831 nM

CC(C)CCn1c(=O)c(C2=Nc3ccccc3S(=O)(=O)N2)c(O)c2cc(OCc3ccccc3)ccc21
IC50 [2]: 3950 nM
